Most compounds without a hit are left out; they make up all but 4.4% or so of the library.
MPTP block = mitochondrial permeability transition pore inhibitors, primary screen, biochemical, isolated mouse mitochondria, absorbance; AID 602449, 2012; inhibition, % at 10 µM; hit rate 1.4% among 360,000; Ca2+ swelling absorbance, 30 min;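 active = inhibition of 50% or more, scaled per plate between neutral and stimulator controls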;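 note: 0% = DMSO wells given calcium and 100% = 1 mM EGTA wells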
EBI2 antag = EBI2 receptor antagonists, beta-arrestin recruitment, primary screen, cell-based, luminescence, 7a,25-OHC stimulation, uHTS; G-protein coupled receptor 183 (Homo sapiens), P32249; 7a,25-OHC stimulated; inhibition, % at 5 µM; hit rate 0.81% among 360,000; AID 651636, 2012; in the data active = inhibition above about 38%;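 note: enzyme fragment complementation signal reports receptor beta-arrestin coupling in cells; 0% = agonist plus DMSO wells and 100% = wells without agonist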
Target sequence (P32249 whole entry, looked up, the tested form may be a part): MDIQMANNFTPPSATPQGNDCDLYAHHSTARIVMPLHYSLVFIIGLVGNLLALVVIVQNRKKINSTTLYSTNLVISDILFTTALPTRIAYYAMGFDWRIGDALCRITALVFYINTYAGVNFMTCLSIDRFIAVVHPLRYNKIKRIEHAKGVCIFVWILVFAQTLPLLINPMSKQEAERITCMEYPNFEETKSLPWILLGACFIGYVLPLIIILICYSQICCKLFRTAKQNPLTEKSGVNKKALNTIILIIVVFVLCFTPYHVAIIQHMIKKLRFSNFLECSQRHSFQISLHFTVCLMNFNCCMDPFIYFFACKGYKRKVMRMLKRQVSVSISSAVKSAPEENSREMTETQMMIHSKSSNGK
SENP1 inh = human SENP1 catalytic domain inhibitors, primary screen, biochemical, FRET, uHTS. Sentrin-specific protease 1 (Homo sapiens), Q9P0U3. recombinant SENP1 catalytic domain, CyPet-SUMO1-YPet FRET cleavage. inhibition, % at 10 µM. hit rate 0.21% among 360,000;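 active = inhibition at least 30% at 10 µM, raw YFP signal under a set limit, fluorescence ratio 0.5 to 1.5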;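 note: 0% = enzyme with DMSO and 100% = no enzyme wells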
Target sequence (Q9P0U3 419-644 limits assumed): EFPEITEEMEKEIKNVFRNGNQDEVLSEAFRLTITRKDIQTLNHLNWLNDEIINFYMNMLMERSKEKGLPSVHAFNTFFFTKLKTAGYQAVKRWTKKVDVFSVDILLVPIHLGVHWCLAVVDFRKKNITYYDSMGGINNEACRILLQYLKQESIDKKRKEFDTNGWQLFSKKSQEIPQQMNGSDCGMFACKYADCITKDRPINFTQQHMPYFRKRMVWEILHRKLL
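Material: hSENP1 catalytic domain, recombinant; medium: Tris pH 8 with BME, BSA, NP40 and catalase; compound: single concentration of 10 µM compound, 0.5% DMSO final; technique: FRET read of cyan and yellow fluorescence; timing: 50 min enzyme reaction, room temperature, light-protected; reagent: SFCypet-SUMO1-SFYpet substrate at 25 nM; control set: no-enzyme low, enzyme-DMSO high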
NR3A LBD binder = binders of NR3A ligand-binding domain, primary screen, biophysical, differential scanning fluorimetry, uHTS; hit rate 2.5% among 340,000; Glutamate receptor ionotropic, NMDA 3A (GRIN3A) ligand-binding domain; Tm shift relative to glycine control, % at 25 µM; NR3A LBD differential scanning fluorimetry, Tm shift; 0% = protein alone, 100% = glycine-bound protein;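 active = melting temperature shift of at least 10% of the positive control shift, at one fixed dose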
* = called active by the depositor; . = no result given.

SMILES	MPTP block	EBI2 antag	SENP1 inh	NR3A LBD binder
CC(C)(C)C(=O)Nc1nc(-c2ccccc2)ns1	5	0	1	-18
Cc1ccc(-c2ccccc2C2=CC(=O)CC(C)(C)C2=O)cc1	-1	2	3	.
Cn1c(=O)oc2cc(S(=O)(=O)N3CCN(c4ccccc4F)CC3)ccc21	0	-1	20	12*
CSc1ccccc1OCc1cc(C(=O)NCCN2CCCc3ccccc32)no1	0	7	-68	12*
Cc1cc(C)c2c(=O)n(CC(=O)NCCCN3CCOCC3)sc2n1	-2	-5	0	19*
C/C(CC(=O)N1CCN(C=O)CC1)=N\NC(=O)c1cc2ccccc2cc1O	-1	-1	-17	-2
Cc1ccc(Oc2cc(NC(=O)CCCn3nc([N+](=O)[O-])cc3C)cc([N+](=O)[O-])c2)cc1	5	15	0	10*
Cc1ccc(N=Nc2c(N)nn3c(N)c(C#N)c(C)nc23)cc1	0	14	4	26*
O=C(Nc1cc([N+](=O)[O-])ccc1O)c1cccc(C(=O)Nc2cc([N+](=O)[O-])ccc2O)c1	0	1	1	25*
C/C(=N\NC(=O)Cc1c[nH]c2ccccc12)c1ccc2ccccc2c1	0	-18	-1	15*
CCCCOc1ccc(CSC(CC(=O)O)C(=O)O)cc1 (stereo unspecified)	2	0	1	4
CC(=O)Nc1ccc(C(=O)Nc2ccc(S(=O)(=O)N3CCOCC3)cc2)cc1	-1	1	-2	31*
CCN(C(=O)COC(=O)CCOc1ccccc1)c1c(N)n(Cc2ccccc2)c(=O)[nH]c1=O	-1	0	2	2
Cc1cc(Br)c2c(c1)[C@](O)(c1cn(C)c3ccccc13)C(=O)N2C	-1	-2	3	.
CCC(=O)Nc1ccc(Cl)c(NC(=S)NC(=O)c2cc3ccccc3o2)c1	4	5	-1	25*
O=[N+]([O-])c1ccc(COc2ccc(-c3[nH]ncc3-c3ccc(Cl)cc3)c(O)c2)cc1	15	1	1	35*
CCCCNC(=S)NCC(c1ccccc1)c1c[nH]c2ccccc12 (stereo unspecified)	4	-1	-1	30*
CS(=O)(=O)N(CC(=O)N1CCN(c2ccccc2)CC1)c1cc(C(F)(F)F)ccc1Cl	0	46*	2	-19
Cc1cc2cc(CN(C(=O)C3CC3)C3CCCC3)c3nnnn3c2cc1C	4	9	0	-2
CN(Cc1cccc(F)c1)C(=O)C1CC(=O)N(c2ccc3c(c2)OCCO3)C1 (stereo unspecified)	0	2	2	-1
CC(OC(=O)c1cc(S(=O)(=O)N(C)C)ccc1N1CCCC1)C(=O)NCc1ccccc1 (stereo unspecified)	-1	9	1	-4
COc1ccc(/C=C/C(=O)Nc2ccccc2C(F)(F)F)cc1	-1	-4	-1	-2
O=C(c1cccc(S(=O)(=O)N2CCCCCC2)c1)N1CCN(c2ccccc2F)CC1	0	13	1	17*
COc1cc2nc(CN3CCN(S(=O)(=O)c4c(F)cccc4F)CC3)[nH]c(=O)c2cc1OC	-1	36	-1	1
C/C(=N\NC(=O)C1CCCC1)c1ccc(NC(=O)C(F)(F)F)cc1	1	-2	3	.
SMILES	MPTP block	EBI2 antag	SENP1 inh	NR3A LBD binder
Cc1ncc(CO)c(/C=N/Nc2cccc(Cl)n2)c1O	-7	2	-67	15*
COc1cccc(NC(=O)CN(C)C(=O)c2cccnc2Nc2cccc(C(F)(F)F)c2)c1	2	1	-1	35*
O=C(c1ccccc1)N1CCN(c2n[nH]c(=O)[nH]c2=O)CC1	-2	-3	-1	0
COc1cc(/C=N\NC(=O)c2sc(N)nc2C)cc(OC)c1OC	-1	-9	-1	17*
CC(C)(C)OC(=O)N1CCC(NC(=O)c2[nH]cnc2C(=O)Nc2ccc(Cl)cc2)CC1	-1	-14	2	27*
Cc1c(C(=O)Nc2ccc(-n3cnnn3)cc2)oc2ccccc12	0	-4	0	27*
CCOC(=O)c1cnn(-c2ccc(NS(=O)(=O)c3ccc(Cl)cc3)cc2)c1C(F)(F)F	22	3	0	16*
CC1CCCCC12NC(=O)N(CC(=O)OCC(=O)NC(=O)c1ccccc1)C2=O (stereo unspecified)	0	-1	1	2
CC(=O)c1ccc(NC(=O)CSc2nnc(NC(=O)c3ccco3)s2)cc1	0	3	1	19*
COc1ccc(OC)c(S(=O)(=O)n2nc(-c3ccccc3)cc2N)c1	-2	-12	-4	22*
O=C(COC(=O)c1cc(F)cc(F)c1)Nc1cccnc1Cl	-2	-7	-1	-2
O=C(N/N=C/c1ccccc1Br)c1cccc(S(=O)(=O)N2CCOCC2)c1	-2	7	0	0
Cc1ccc(NC(=O)CC2C(=O)N(Cc3ccccc3)C(=S)N2NC(=O)c2ccccc2)c(C)c1 (stereo unspecified)	6	8	3	11*
Cc1cnc(NC2=NCCC2)s1	-1	-5	0	0
O=C(O)c1ccccc1Nc1cc(Cl)c2nonc2c1[N+](=O)[O-]	2	-7	2	1
COc1ccc2c(c1OC)C(=O)N(c1ccc(OCc3ccccc3)cc1)C2=O	1	5	-6	1
COCCn1c(=NC(=O)c2cc(Cl)sc2Cl)sc2cc(S(N)(=O)=O)ccc21	-1	16	-2	28*
Cc1ccc(C)c(NC(=O)CN2C(=O)COc3ccc(S(=O)(=O)N4CCCC4)cc32)c1	-2	13	1	10*
C#CC(=O)N(c1cccc(OC)c1)C(C(=O)NC1CCCC1)c1cccs1 (stereo unspecified)	0	53*	1	-1
C=CCNC(C(=O)Nc1cccc(OC)c1)c1ccccc1 (stereo unspecified)	-1	2	-6	15*
COc1ccc(C(=O)Nc2ccncc2)cc1S(=O)(=O)N1CCOCC1	0	-5	1	-1
Cc1cc(NCCN2CCOCC2)n2ncc(-c3ccccc3)c2n1	-3	1	-4	13*
COc1ccc(C(O)c2nc(-c3cc(F)cc(F)c3)cs2)cc1 (stereo unspecified)	2	5	-1	.
Cc1ccc(-c2cc(C(=O)N/N=C/c3c[nH]c4ccccc34)n[nH]2)o1	0	-11	-2	28*
COc1ccc(Nc2cc(Nc3ccccc3)ncn2)cc1	-1	0	1	31*
c1ccc(OCCN2CCN(Cc3nc(-c4ccc5c(c4)OCO5)no3)CC2)cc1	0	-3	1	0
CCCNC(=O)c1cc(S(=O)(=O)N2CCC3(CC2)OCCO3)ccc1F	-2	-12	1	.
CCOP(=O)(c1ccc(N(C)C)cc1)C(O)c1ccc(Cl)cc1 (stereo unspecified)	2	3	1	1
CC(C)C[C@H](NC(=O)c1nc[nH]c1C(=O)N1CCNCC1)C(=O)OCc1ccccc1	0	-1	-2	-1

Assay outcomes as filed in PubChem BioAssay.
